Experimental data reported in ChEMBL document CHEMBL3414424, “Fluoroalkane thioheterocyclic derivatives and their antitumor activity” (Eur J Med Chem, 2015).
Calls of active or inactive are those of the source. No cut-off for these calls is given here.

Legend:
HepG2 [1] = test: Cytotoxicity against human HepG2 cells after 48 hrs by MTT assay; assay type: functional, cell-based; conditions: HepG2, 48 h
Summary of the method: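 HepG2 kept in MEM with 10% FBS and 1% penicillin/streptomycin at 37 °C, 5% CO2. After overnight growth, cells were exposed continuously to compounds for 48 h in MEM with 10% FBS. They were then PBS-washed and given 0.5 mg/ml MTT in serum-free DMEM for 4 h. Formazan was dissolved in DMSO and read at 570 nm.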

[2] = Cytotoxicity against human SH-SY5Y cells after 48 hrs by MTT assay; assay type: functional, cell-based
Summary of the method: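 SH-SY5Y, after overnight growth, were exposed continuously to compounds for 48 h in DMEM with 10% FBS. Then PBS washes, 4 h with 0.5 mg/ml MTT in serum-free DMEM, DMSO solubilization of formazan, and OD at 570 nm.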

MCF7 [3] = test: Cytotoxicity against human MCF7 cells after 48 hrs by MTT assay; assay type: functional, cell-based; conditions: MCF7, 48 h
Summary of the method: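 MCF-7 cells were grown overnight, then treated continuously for 48 h with compounds in DMEM containing 10% FBS. After two PBS washes, cells got 0.5 mg/ml MTT in serum-free DMEM for 4 h. Formazan was solubilized in DMSO and OD read at 570 nm.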

MCF7 [4] = test: Cytotoxicity against human MCF7 cells at 1 uM after 48 hrs by MTT assay; assay type: functional, cell-based
Summary of the method: (§1)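 Percent proliferation inhibition of MCF-7 at a single concentration, taken from a dose-response series. Cells were plated overnight, then compound-treated for 48 h in DMEM + 10% FBS. They were washed with PBS and incubated 4 h with 0.5 mg/ml MTT in serum-free DMEM. Formazan was dissolved in DMSO and read at 570 nm.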

HepG2 [5] = test: Cytotoxicity against human HepG2 cells at 1 uM after 48 hrs by MTT assay; assay type: functional, cell-based
Summary of the method: (§2)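 After overnight plating, HepG2 cells (maintained in MEM/10% FBS/1% pen-strep, 37 °C, 5% CO2) were treated at a fixed compound concentration for 48 h in MEM plus 10% FBS. MTT was 0.5 mg/ml in serum-free DMEM for 4 h after PBS washes, with formazan taken up in DMSO. Absorbance at 570 nm gave percent proliferation inhibition, part of a dose-response series.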

[6] = Cytotoxicity against human SH-SY5Y cells at 1 uM after 48 hrs by MTT assay; assay type: functional
Summary of the method: (§3)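 SH-SY5Y cells were grown overnight and treated for 48 h at the stated concentration in DMEM/10% FBS, as part of a dose-response series. After PBS washes, cells were incubated 4 h with 0.5 mg/ml MTT in serum-free DMEM. Formazan was dissolved in DMSO and read at 570 nm to give inhibition rate.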

HepG2 [7] = test: Cytotoxicity against human HepG2 cells at 5 uM after 48 hrs by MTT assay; assay type: functional; conditions: HepG2, 48 h; summary of the method: as §2
[8] = Cytotoxicity against human SH-SY5Y cells at 5 uM after 48 hrs by MTT assay; assay type: functional; summary of the method: as §3
MCF7 [9] = test: Cytotoxicity against human MCF7 cells at 5 uM after 48 hrs by MTT assay; assay type: functional; conditions: MCF7, 48 h; summary of the method: as §1
HepG2 [10] = test: Cytotoxicity against human HepG2 cells at 10 uM after 48 hrs by MTT assay; assay type: functional, cell-based; summary of the method: as §2
SH-SY5Y = test: Cytotoxicity against human SH-SY5Y cells at 10 uM after 48 hrs by MTT assay; assay type: functional, cell-based; summary of the method: as §3
MCF7 [11] = test: Cytotoxicity against human MCF7 cells at 10 uM after 48 hrs by MTT assay; assay type: functional, cell-based; summary of the method: as §1

SMILES | IC50 (HepG2 [1]) [µM] | IC50 [2] [µM] | IC50 (MCF7 [3]) [µM] | other results
N#CC(C#N)(CCC(F)=C(F)F)Cc1nccs1 | > 120 | > 120 | > 120 | 
FC(F)=C(F)CCSc1ncc(Cl)s1 | > 120 | > 120 | > 120 | 
Cn1c(SCCC(F)=C(F)F)nc(-c2ccncc2)cc1=O | > 120 | > 120 | > 120 | 
FC(F)=C(F)CCSc1nc2ccccc2o1 | > 120 | > 120 | > 120 | 
O=S(=O)(CCC(F)=C(F)F)c1ncc(-c2ccncc2)s1 | > 120 | > 120 | > 120 | 
FC(F)=C(F)CCSc1nnc(S)s1 | > 120 | > 120 | > 120 | 
[O-][S+](CCC(F)(Cl)C(F)(F)Cl)c1nc2ccc(Cl)cc2s1 (stereo unspecified) | 6.9 | 2.1 | 12.2 | inhibition (MCF7 [4]): inactive; inhibition (HepG2 [5]): inactive; inhibition at 1 µM [6]: 50%
FC(F)=C(F)CCSc1nc2ccccc2s1 | > 120 | > 120 | > 120 | 
CC(=C(C#N)C#N)c1nccs1 | 105 | 68.8 | 110 | 
CC(c1nccs1)C(C#N)C#N (stereo unspecified) | > 120 | > 120 | > 120 | 
FC(F)=C(F)CCSc1nc2ccc(OC(F)F)cc2[nH]1 | > 120 | > 120 | > 120 | 
O=S(=O)(CCC(F)=C(F)F)c1nc2ccccc2s1 | 3.71 | 2.64 | 7.2 | inhibition (MCF7 [4]): inactive; inhibition (HepG2 [5]): inactive; inhibition at 1 µM [6]: 50%
[O-][S+](CCC(F)=C(F)F)c1nc2ccccc2[nH]1 (stereo unspecified) | > 120 | > 120 | > 120 | 
O=S(=O)(CCC(F)(Cl)C(F)(F)Cl)c1nc2ccccc2s1 (stereo unspecified) | 4.5 | 4.5 | 10.1 | 
O=S(=O)(CCC(F)=C(F)F)c1nc2ccccc2[nH]1 | > 120 | > 120 | > 120 | 
FC(F)(Cl)C(F)(Cl)CCSc1nc2ccc(Cl)cc2s1 (stereo unspecified) | > 120 | > 120 | > 120 | 
COc1ccc2c(c1OC)C(=O)O[C@@H]2[C@H]1c2c(cc3c(c2OC)OCO3)CCN1C [NOSCAPINE] |  | 80.3 |  | 
O=S(=O)(CCC(F)=C(F)F)c1ccccn1 | > 120 | > 120 | > 120 | 
FC(F)=C(F)CCSc1ccccn1 | > 120 | > 120 | > 120 | 
c1ccc2sc(SN(C3CCCCC3)C3CCCCC3)nc2c1 | > 120 | 69.1 | > 120 | 

SMILES | IC50 (HepG2 [1]) [µM] | IC50 [2] [µM] | IC50 (MCF7 [3]) [µM] | other results
[O-][S+](CCC(F)=C(F)F)c1nc2ccccc2o1 (stereo unspecified) | 5.6 | 0.4 | 4.5 | inhibition at 5 µM (HepG2 [7]): 60%; inhibition at 5 µM [8]: 60%; inhibition at 5 µM (MCF7 [9]): 20%
N#CC(C#N)Cc1nccs1 | > 120 | > 120 | > 120 | 
O=S(=O)(CCC(F)=C(F)F)c1nc2ccc(OC(F)F)cc2[nH]1 | > 120 | > 120 | > 120 | 
FC(F)=C(F)CCSc1nccs1 | > 120 | > 120 | > 120 | 
[O-][S+](CCC(F)=C(F)F)c1nccs1 (stereo unspecified) | > 120 | > 120 | > 120 | 
O=S(=O)(CCC(F)(Cl)C(F)(F)Cl)c1nc2ccc(Cl)cc2s1 (stereo unspecified) | 6.1 | 6 | 8.4 | 
N#CC(C#N)=Cc1nccs1 | > 120 | > 120 | > 120 | 
FC(F)=C(F)CCSc1ncc(-c2ccncc2)s1 | > 120 | > 120 | > 120 | 
c1ccc2sc(SSc3nc4ccccc4s3)nc2c1 [BENZOTHIAZYL DISULFIDE] | > 120 | > 120 | > 120 | 
[O-][S+](CCC(F)=C(F)F)c1ncc(-c2ccncc2)s1 (stereo unspecified) | > 120 | > 120 | > 120 | 
c1ccc2sc(SNC3CCCCC3)nc2c1 | 55 | > 120 | 89.2 | 
CC(c1nccs1)C(C#N)(C#N)CCC(F)=C(F)F (stereo unspecified) | > 120 | > 120 | > 120 | 
CC(C)(c1nccs1)C(C#N)C#N | > 120 | > 120 | > 120 | 
FC(F)(Cl)C(F)(Cl)CCSc1nc2ccccc2s1 (stereo unspecified) | > 120 | > 120 | > 120 | 
[O-][S+](CCC(F)=C(F)F)c1nc2ccccc2s1 (stereo unspecified) | 4.7 | 7 | 8.6 | 
CC(=O)O[C@H]1C(=O)[C@@]2(C)[C@H]([C@H](OC(=O)c3ccccc3)[C@]3(O)C[C@H](OC(=O)[C@H](O)[C@@H](NC(=O)c4ccccc4)c4ccccc4)C(C)=C1C3(C)C)[C@]1(OC(C)=O)CO[C@@H]1C[C@@H]2O [PACLITAXEL] | 0.045 |  | 0.032 | 
O=S(=O)(CCC(F)=C(F)F)c1nccs1 | > 120 | > 120 | > 120 | 
[O-][S+](CCC(F)(Cl)C(F)(F)Cl)c1nc2ccccc2s1 (stereo unspecified) | 13.5 | 41.5 | 17.1 | Activity (HepG2 [10]): Active; Activity (SH-SY5Y): Active; Activity (MCF7 [11]): Active
FC(F)=C(F)CCSc1nc2ccccc2[nH]1 | > 120 | > 120 | > 120 | 
